Test [1] relates to MDA-MB-231. As to the kind of experiment: Growth inhibition of human MDA-MB-231 cells at 20 uM after 48 hrs by MTT assay. Particulars: MDA-MB-231, 48 h, read-out: GI. Type of test: functional. In short, it runs like this:
(§1)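 MTT viability assay with 48 h exposure at a single 20 μM concentration. Result given as percent inhibition of cell growth; n = 3.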
(Tetrazolium dyes change colour on reduction, which living cells bring about.)

The test system of test [2] is MDA-MB-231. As to the kind of experiment: Growth inhibition of human MDA-MB-231 cells after 48 hrs by MTT assay. Type of test: functional, cell-based. Particulars: MDA-MB-231, 48 h.
Test [3] has as its system MCF7. As to the kind of experiment: Growth inhibition of human MCF7 cells after 48 hrs by MTT assay. In kind it is functional, cell-based. Particulars: MCF7, 48 h.
In test [4] the test system is MCF7. Kind of test: Growth inhibition of human MCF7 cells at 20 uM after 48 hrs by MTT assay. Type of test: functional. Particulars: MCF7, 48 h, read-out: GI. In short, it runs like this: as §1

In general, IC50 refers to the point on the concentration scale where inhibition reaches its midpoint. The low end stands for greater potency, the high end for weaker potency.

In the case of `N#Cc1ccc2[nH]cc(C(c3ccc(C(c4c[nH]c5ccc(C#N)cc45)c4c[nH]c5ccc(C#N)cc45)cc3)c3c[nH]c4ccc(C#N)cc34)c2c1`, the inhibition of growth at 20 µM in test [1] was 8%. Moreover, the values for the IC50 in test [2] and in test [3] were more than 20 µM and 9.5 µM, respectively.
Take `Brc1ccc2[nH]cc(C(c3ccc(C(c4c[nH]c5ccc(Br)cc45)c4c[nH]c5ccc(Br)cc45)cc3)c3c[nH]c4ccc(Br)cc34)c2c1`: the inhibition of growth at 20 µM in test [1] was 5%; in test [4], 25%. For the same molecule, the IC50 in test [2] and in test [3] was more than 20 µM throughout.
For the molecule `Nc1ccc2[nH]cc(C(c3ccc(C(c4c[nH]c5ccc(N)cc45)c4c[nH]c5ccc(N)cc45)cc3)c3c[nH]c4ccc(N)cc34)c2c1`, the inhibition of growth at 20 µM was determined as 35% in test [1] and 25% in test [4]. In addition, the IC50 in test [2] and in test [3] was more than 20 µM in each case.
For the molecule `Oc1ccc2c(C(c3ccc(C(c4c[nH]c5cc(O)ccc45)c4c[nH]c5cc(O)ccc45)cc3)c3c[nH]c4cc(O)ccc34)c[nH]c2c1`, the inhibition of growth at 20 µM came to 16% in test [1] and 0% in test [4]. Further, the IC50 in test [2] and in test [3] was more than 20 µM throughout.
As for `c1ccc2c3c([nH]c2c1)Cc1c([nH]c2ccccc12)Cc1c([nH]c2ccccc12)Cc1c([nH]c2ccccc12)C3`, the IC50 in test [2] was found to be 1 µM; in test [3], 1.3 µM.
For `Oc1ccc2[nH]cc(C(c3ccc(C(c4c[nH]c5ccc(O)cc45)c4c[nH]c5ccc(O)cc45)cc3)c3c[nH]c4ccccc34)c2c1` (stereo not drawn) the same measures were 7.8 µM and 6.3 µM.
For `c1ccc2c(C(c3ccc(C(c4c[nH]c5ccccc45)c4c[nH]c5ccccc45)cc3)c3c[nH]c4ccccc34)c[nH]c2c1` the same measures were 9.8 µM and 16.1 µM.
`c1cc(C(c2c[nH]c3ccccc23)c2c[nH]c3ccccc23)cc(C(c2c[nH]c3ccccc23)c2c[nH]c3ccccc23)c1`: the inhibition of growth at 20 µM in test [4] is 32%. In addition, the figures for the IC50 in test [2] and in test [3] were 24.3 µM and more than 20 µM, respectively.
Regarding `c1ccc2c(C(c3ccc(C(c4c[nH]c5ccccc45)c4c[nH]c5ccccc45)s3)c3c[nH]c4ccccc34)c[nH]c2c1`, the inhibition of growth at 20 µM in test [1] amounted to 36%; in test [4], 34%. Also, the IC50 in test [2] and in test [3] was more than 20 µM each time.
For `c1ccc(C(c2c[nH]c3ccccc23)c2c[nH]c3ccccc23)c(Oc2ccccc2C(c2c[nH]c3ccccc23)c2c[nH]c3ccccc23)c1`, the inhibition of growth at 20 µM in test [1] came out at 8%; in test [4], 48%. Moreover, the IC50 in test [2] and in test [3] was more than 20 µM throughout.
As for `c1ccc2c(Cc3c[nH]c4ccccc34)c[nH]c2c1` [ARUNDINE], the 50% inhibitory concentration (IC50) in test [2] came to 10 µM; in test [3] it was 50 µM.
With `Brc1ccc2[nH]cc(C(c3ccc(C(c4c[nH]c5ccccc45)c4c[nH]c5ccccc45)cc3)c3c[nH]c4ccc(Br)cc34)c2c1`, the inhibition of growth at 20 µM in test [1] was 8%; in test [4], 17%. The IC50 in test [2] and in test [3] was more than 20 µM throughout.
Consider `Oc1ccc2[nH]cc(C(c3ccc(C(c4c[nH]c5ccccc45)c4c[nH]c5ccccc45)cc3)c3c[nH]c4ccc(O)cc34)c2c1`, for which the inhibition of growth at 20 µM stood at 36% in test [1] and 23% in test [4]. Also, the IC50 in test [2] and in test [3] was more than 20 µM throughout.
As to `c1ccc2c(C3CCCC(c4c[nH]c5ccccc45)(c4c[nH]c5ccccc45)C3)c[nH]c2c1` (stereo not drawn), the figures for the IC50 in test [2] and in test [3] were 20.1 µM and 19.8 µM, respectively.
`Oc1ccc2[nH]cc(C(c3cccc(C(c4c[nH]c5ccc(O)cc45)c4c[nH]c5ccc(O)cc45)c3)c3c[nH]c4ccc(O)cc34)c2c1`: in test [1], the inhibition of growth at 20 µM came to 0%. Further, the IC50 in test [2] is more than 20 µM; in test [3] it was 17.8 µM.
As to `COc1ccc2[nH]cc(C(c3ccc(C(c4c[nH]c5ccc(OC)cc45)c4c[nH]c5ccc(OC)cc45)cc3)c3c[nH]c4ccc(OC)cc34)c2c1`, the figures for the inhibition of growth at 20 µM in test [1] and in test [4] were 3% and 43%, respectively. Also, the IC50 in test [2] and in test [3] was more than 20 µM each time.
`Oc1ccc2[nH]cc(C(c3ccc(C(c4c[nH]c5ccccc45)c4c[nH]c5ccccc45)cc3)c3c[nH]c4ccccc34)c2c1` (stereo not drawn): the IC50 in test [2] was 13.9 µM; in test [3], 12.6 µM.
